# Assay results: ChEMBL document CHEMBL1125883, “Thromboxane receptor antagonism combined with thromboxane synthase inhibition. 1. (+/-)-(3-pyridinylbicycloheptyl)alkanoic acids” (J Med Chem, 1991)
# How the values were obtained:
# [1] = species: Homo sapiens; assay: In vitro inhibition of U 46619 induced aggregation of washed human platelets; format: functional
# [2] = biological target: T1, Thromboxane-A synthase (Homo sapiens, UniProt P24557); assay: In vitro inhibition of thromboxane synthase using [14C]arachidonic acid
# T1 sequence (P24557 whole entry): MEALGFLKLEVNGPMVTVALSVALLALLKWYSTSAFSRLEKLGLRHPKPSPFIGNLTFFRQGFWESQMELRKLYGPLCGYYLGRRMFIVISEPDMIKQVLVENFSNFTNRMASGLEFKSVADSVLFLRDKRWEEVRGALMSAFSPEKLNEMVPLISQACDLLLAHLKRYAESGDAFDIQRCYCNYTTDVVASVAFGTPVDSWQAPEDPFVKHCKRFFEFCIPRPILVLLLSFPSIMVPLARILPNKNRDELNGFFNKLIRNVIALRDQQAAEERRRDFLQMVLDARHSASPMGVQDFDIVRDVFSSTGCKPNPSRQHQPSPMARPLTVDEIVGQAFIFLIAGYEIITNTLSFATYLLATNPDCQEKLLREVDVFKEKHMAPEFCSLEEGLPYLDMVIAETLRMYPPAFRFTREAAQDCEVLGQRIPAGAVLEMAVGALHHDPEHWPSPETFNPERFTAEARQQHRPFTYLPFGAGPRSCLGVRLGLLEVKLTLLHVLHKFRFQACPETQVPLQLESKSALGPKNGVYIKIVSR
# In short: (§1)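 Human platelet microsomal preparation incubated with [14C]arachidonic acid; thromboxane synthase activity read as TxB2 formation; IC50 determined.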
# [3] = biological target: T1, Thromboxane-A synthase; assay: In vitro inhibition of Thromboxane synthase using [14C]arachidonic acid […]; in short: as §1
# [4] = species: Homo sapiens; assay: In vitro inhibition of U 46619 induced aggregation of human PRP; format: functional, organism-based
# [5] = species: Canis familiaris; assay: In vitro inhibition of U 46619 induced contraction of dog saphenous vein; format: functional; conditions: Canis lupus familiaris, read-out: pA2 (converted)
# In short: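 Dog saphenous vein rings 2-3 mm in modified Krebs buffer with 1.0 μM indomethacin, 95% O2/5% CO2, 37 °C, 2.0 g preload, isometric tension.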
IC50 [1] [µM],IC50 [2] [µM],IC50 [3] [µM],IC50 [4] [µM],Compound,Kb [5] [µM]
7.25,0.054,,,O=C(O)CCCCCC[C@@H]1C2CCC(C2)[C@@H]1c1cccnc1 (some centres not stated),
13,0.007,,,O=C(O)CCCCCC[C@H]1C2CCC(C2)[C@H]1c1cccnc1 (some centres not stated),

# The remaining lines, values behind:
Compound,IC50 [1] [µM],IC50 [2] [µM],IC50 [3] [µM],IC50 [4] [µM],Kb [5] [µM]
O=C(O)CCC/C=C\C[C@@H]1C2CCC(C2)[C@@]1(CCCCCc1ccccc1)c1cccnc1 (some centres not stated),1.5,0.79,,,
O=C(O)CCCCCC[C@@H]1C2CCC(C2)C1c1cccnc1 (some centres not stated),9.77,0.125,,,
O=C(O)CCCC/C=C\C[C@@H]1C2CCC(C2)C1c1cccnc1 (some centres not stated),,,0.165,,
O=C(O)CCCCO/N=C(/c1cccnc1)c1cccc(C(F)(F)F)c1 [RIDOGREL],1.28,,0.003,2.83,0.447
O=C(O)CC/C=C\C[C@@]1(c2cccnc2)C2CCC(C2)[C@H]1CNS(=O)(=O)c1ccc(Cl)cc1 (some centres not stated),0.03,0.34,,10.8,0.00324
